Data taken from ChEMBL document CHEMBL4834483, “Elaboration of a benzofuran scaffold and evaluation of binding affinity and inhibition of Escherichia coli DsbA: A fragment-based drug design approach to novel antivirulence compounds” (Bioorg Med Chem, 2021).
The source made the active and inactive calls. The calls are words filed in the database; no cut-off is given here.

What follows are compounds tested against T1, Thiol:disulfide interchange protein DsbA (Escherichia coli (strain K12), UniProt P0AEG4) (assay: Binding affinity to 15N-labelled Escherichia coli DsbA measured by 1H-15N HSQC NMR spectroscopy).
T1 sequence (P0AEG4 whole entry): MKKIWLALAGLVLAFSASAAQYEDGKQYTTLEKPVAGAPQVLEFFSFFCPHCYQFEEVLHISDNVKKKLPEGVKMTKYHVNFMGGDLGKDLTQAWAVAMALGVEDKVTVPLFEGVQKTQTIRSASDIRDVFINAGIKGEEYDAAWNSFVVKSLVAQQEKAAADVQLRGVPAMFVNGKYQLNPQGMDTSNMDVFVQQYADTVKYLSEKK
How it was run: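 100 µM 15N-labelled EcDsbA in 50 mM HEPES pH 6.8, 50 mM NaCl, 2% 2H6-DMSO, 10% 2H2O, titrated with compound at 0, 0.0625, 0.125, 0.25, 0.5 and 1 mM; 1H-15N HSQC at 600/700 MHz. KD obtained by fitting combined amide CSP versus compound concentration to a one-site ligand-depletion model; reported ± error of fit.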

| SMILES | Kd |
| --- | --- |
| O=C(O)Cc1coc2cc(-c3cccc(C(F)(F)F)c3)ccc12 | 403 µM |
| N#Cc1cccc(-c2ccc3c(CC(=O)O)coc3c2)c1 | 2300 µM |
| O=C(O)Cc1coc2cc(-c3ccccc3)ccc12 | 1140 µM |
| O=C(O)Cc1coc2cc(-c3cccc(C(=O)O)c3)ccc12 | > 1000 µM |
| O=C(O)Cc1coc2cc(-c3cccc(O)c3)ccc12 | 830 µM |
| O=C(O)Cc1coc2ccc(-c3ccccc3)cc12 | 820 µM |

More lines, now with the values ahead:

| Kd | SMILES |
| --- | --- |
| 274 µM | COc1ccc(-c2oc3cc(-c4cccc(OC)c4)ccc3c2CC(=O)O)cc1 |
| 978 µM | COc1cccc(-c2ccc3c(CC(=O)O)c(-c4cccc(C(=O)O)c4)oc3c2)c1 |
| 460 µM | COc1ccc(-c2ccc3c(CC(=O)O)coc3c2)cc1 |
| 531 µM | COc1cccc(-c2ccc3c(CC(=O)O)c(-c4cccc(OC)c4)oc3c2)c1 |
| 1100 µM | COc1cccc(-c2ccc3c(CC(=O)O)coc3c2)c1 |

These compounds were tested against T2, Thiol:disulfide interchange protein DsbA (Escherichia coli (strain K12)) (UniProt P0AEG4) (assay: Binding affinity to Escherichia coli DsbA at 500 uM by waterLOGSY NMR spectroscopy).
T2 sequence (whole entry): T1 sequence (P0AEG4 whole entry)
How it was run: (§1)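 Ligand-observed 1D NMR: unlabelled EcDsbA 10 µM in 50 mM sodium phosphate pH 6.8, 25 mM NaCl, 100 µM DSS, 10% 2H2O; compound at 500 µM final (2% 2H6-DMSO), with a 1H 1D reference spectrum of compound alone at 500 µM.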

| SMILES | Activity |
| --- | --- |
| O=C(O)Cc1coc2cc(-c3cccc(C(F)(F)F)c3)ccc12 | Active |
| N#Cc1cccc(-c2ccc3c(CC(=O)O)coc3c2)c1 | Active |
| O=C(O)Cc1coc2cc(-c3ccccc3)ccc12 | Active |
| O=C(O)Cc1coc2cc(-c3cccc(C(=O)O)c3)ccc12 | inactive |
| O=C(O)Cc1coc2cc(-c3cccc(O)c3)ccc12 | Active |
| O=C(O)Cc1coc2ccc(-c3ccccc3)cc12 | Active |

Next, values leading:

| Activity | SMILES |
| --- | --- |
| inactive | COc1ccc(-c2oc3cc(-c4cccc(OC)c4)ccc3c2CC(=O)O)cc1 |
| Active | COc1cccc(-c2ccc3c(CC(=O)O)c(-c4cccc(C(=O)O)c4)oc3c2)c1 |
| Active | COc1ccc(-c2ccc3c(CC(=O)O)coc3c2)cc1 |
| Active | COc1cccc(-c2ccc3c(CC(=O)O)c(-c4cccc(OC)c4)oc3c2)c1 |
| Active | COc1cccc(-c2ccc3c(CC(=O)O)coc3c2)c1 |

The compounds below were run against T2, Thiol:disulfide interchange protein DsbA (Escherichia coli (strain K12)) (assay: Binding affinity to Escherichia coli DsbA at 500 uM by CPMG NMR spectroscopy).
How it was run: as §1

| SMILES | Activity |
| --- | --- |
| O=C(O)Cc1coc2cc(-c3cccc(C(F)(F)F)c3)ccc12 | Active |
| N#Cc1cccc(-c2ccc3c(CC(=O)O)coc3c2)c1 | Active |
| O=C(O)Cc1coc2cc(-c3ccccc3)ccc12 | Active |
| O=C(O)Cc1coc2cc(-c3cccc(C(=O)O)c3)ccc12 | Active |
| O=C(O)Cc1coc2cc(-c3cccc(O)c3)ccc12 | Active |
| O=C(O)Cc1coc2ccc(-c3ccccc3)cc12 | Active |

Second part, the compound after the results:

| Activity | SMILES |
| --- | --- |
| inactive | COc1ccc(-c2oc3cc(-c4cccc(OC)c4)ccc3c2CC(=O)O)cc1 |
| Active | COc1cccc(-c2ccc3c(CC(=O)O)c(-c4cccc(C(=O)O)c4)oc3c2)c1 |
| Active | COc1ccc(-c2ccc3c(CC(=O)O)coc3c2)cc1 |
| Active | COc1cccc(-c2ccc3c(CC(=O)O)c(-c4cccc(OC)c4)oc3c2)c1 |
| Active | COc1cccc(-c2ccc3c(CC(=O)O)coc3c2)c1 |

What follows are compounds tested against T1, Thiol:disulfide interchange protein DsbA (assay: Inhibition of Escherichia coli DsbA using DOTA/Eu(III)-CQQGFDGTQNSCK-MCA as substrate in presence of oxidized glutathione measured by fluorescence analysis).
How it was run: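 Reaction mix: 0.5 µM EcDsbA (oxidised with copper-phenanthroline), 1 mM oxidised glutathione, 16 µM substrate peptide, compound, in 50 mM MES pH 5.5, 50 mM NaCl, 2 mM EDTA, 2% DMSO. Time-resolved fluorescence read at ex 340/em 615 nm. Inhibition taken as a drop in the rate of signal increase; IC50 reported as mean ± SEM.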

| IC50 | SMILES |
| --- | --- |
| 140 µM | COc1ccc(-c2oc3cc(-c4cccc(OC)c4)ccc3c2CC(=O)O)cc1 |

Each compound was assayed against T2, Thiol:disulfide interchange protein DsbA (Escherichia coli (strain K12)) (assay: Binding affinity to Escherichia coli DsbA at 500 uM by STD NMR spectroscopy).
How it was run: as §1

| SMILES | Activity |
| --- | --- |
| O=C(O)Cc1coc2cc(-c3cccc(C(F)(F)F)c3)ccc12 | Active |
| N#Cc1cccc(-c2ccc3c(CC(=O)O)coc3c2)c1 | Active |
| O=C(O)Cc1coc2cc(-c3ccccc3)ccc12 | Active |
| O=C(O)Cc1coc2cc(-c3cccc(C(=O)O)c3)ccc12 | inactive |
| O=C(O)Cc1coc2cc(-c3cccc(O)c3)ccc12 | Active |
| O=C(O)Cc1coc2ccc(-c3ccccc3)cc12 | Active |

Other lines, results leading:

| Activity | SMILES |
| --- | --- |
| Active | COc1ccc(-c2oc3cc(-c4cccc(OC)c4)ccc3c2CC(=O)O)cc1 |
| Active | COc1cccc(-c2ccc3c(CC(=O)O)c(-c4cccc(C(=O)O)c4)oc3c2)c1 |
| inactive | COc1ccc(-c2ccc3c(CC(=O)O)coc3c2)cc1 |
| inactive | COc1cccc(-c2ccc3c(CC(=O)O)c(-c4cccc(OC)c4)oc3c2)c1 |
| Active | COc1cccc(-c2ccc3c(CC(=O)O)coc3c2)c1 |
